Results from different studies.
Compare with care: the assays were run in different laboratories.
Organism: Staphylococcus aureus
Effect on: microbial growth

| SMILES | test | system | conditions | MIC |
| --- | --- | --- | --- | --- |
| COC(=O)c1cc(-c2cccc(NC(=S)Nc3ccc([N+](=O)[O-])cc3)c2)on1 | broth dilution | ATCC29213 | – | > 64 µg/mL |
| O=[N+]([O-])c1ccc(/C=N/Nc2nc(Nc3ccccc3)nc(Nc3ccccc3)n2)o1 | – | ATCC43300 | – | 2.4 µM |
| CN[C@H](CC(C)C)C(=O)N[C@H]1C(=O)N[C@@H](CC(N)=O)C(=O)N[C@H]2C(=O)N[C@H]3C(=O)N[C@H](C(=O)N[C@H](C(=O)O)c4cc(O)cc(O)c4-c4cc3ccc4O)[C@H](O)c3ccc(c(Cl)c3)Oc3cc2cc(c3O[C@@H]2O[C@H](CO)[C@@H](O)[C@H](O)[C@H]2O[C@H]2C[C@](C)(N)[C@H](O)[C@H](C)O2)Oc2ccc(cc2Cl)[C@H]1O | – | ATCC700699 | drug-resistant strain | 0.39 µg/mL |
| O=C(CCCCCCCCCCOc1ccccc1)CP(=O)(O)O | – | ATCC33591 MRSA | drug-resistant strain | 100 µg/mL |
| Cc1ccc2[nH]c3c(c2c1)CCCC3NCCc1ccc(O)cc1 (stereo not shown) | broth dilution | VISA | – | 16 µg/mL |
| Cc1ccc2nc(-c3ccc([N+](=O)[O-])cc3)[nH]c2c1 | broth dilution | ATCC43300 MRSA | drug-resistant strain | 256 µg/mL |
| CN(C)[C@@H]1C(O)=C(C(N)=O)C(=O)[C@@]2(O)C(O)=C3C(=O)c4c(O)cccc4[C@@](C)(O)[C@H]3C[C@@H]12 | – | USA300 | – | 256 µg/mL |
| COC(=O)c1cc(-c2cccc(NC(=O)Nc3ccc(C)cc3)c2)on1 | broth dilution | ATCC29213 | – | > 64 µg/mL |
| C[C@H]1COCCN1c1nc(NCc2cccnc2C(F)(F)F)c2cccnc2n1 | broth dilution | MRSA | – | 128 µg/mL |
| CC1(C)CC[C@]2(C(=O)O)CC[C@]3(C)C(=CC[C@@H]4[C@@]5(C)CC[C@H](O)C(C)(C)[C@@H]5CC[C@]43C)[C@@H]2C1 | – | USA300 | – | 256 µg/mL |
| Oc1cccc(-c2nc3ccccc3[nH]2)c1 | broth dilution | ATCC43300 MRSA | drug-resistant strain | 128 µg/mL |
| COc1ccc(OS(=O)(=O)NC(=O)CCCCc2ccccc2)cc1 | – | ATCC33591 MRSA | drug-resistant strain | > 200 µg/mL |
| Cc1ccc2nc(-c3ccccc3Cl)[nH]c2c1 | broth dilution | ATCC43300 MRSA | drug-resistant strain | 256 µg/mL |
| COC(=O)c1cc(-c2cccc(NC(=S)Nc3ccccc3Cl)c2)on1 | broth dilution | ATCC29213 | – | > 64 µg/mL |
| Cn1cc(C2=C(c3cn(C4CCN(Cc5ccccn5)CC4)c4ccccc34)C(=O)NC2=O)c2ccccc21 | – | NCTC8325 | – | > 30 µM |
| Oc1ccc(Br)cc1-c1nc2ccccc2[nH]1 | broth dilution | ATCC43300 MRSA | drug-resistant strain | 128 µg/mL |
| COC(=O)c1cc(-c2cccc(NC(=O)Nc3ccc(F)cc3)c2)on1 | broth dilution | ATCC29213 | – | > 64 µg/mL |
| Cc1cc(Cl)ccc1-c1ccc(/C=C2\SC(=S)N(CC(=O)O)C2=O)o1 | broth dilution | MRSA USA300 | drug-resistant strain | 8 to 64 µg/mL |
| Clc1ccc(-c2nc3ccccc3[nH]2)cc1Cl | broth dilution | ATCC43300 MRSA | drug-resistant strain | 64 µg/mL |
